Published values of several laboratories.
Compare with care: the assays were run in different laboratories.

Structure (SMILES)	system	setting	endpoint	value
CNC(=O)n1ccc2cc(Oc3ccnc(NC(=O)c4ccc(C5CCN(CCO)CC5)cc4)c3)c(OCCOC)cc21	human, plasma	oral, 35 mg, single dose, fasted, healthy volunteers	Cmax	9.82 ng/mL
Cn1cc(Nc2nc(N)nc(-c3cccc(-n4ccc5cc(C6CC6)cc(F)c5c4=O)c3CO)n2)cn1	human, plasma	oral, 25 mg, single dose, fasted, suspension	Cmax	219 ng/mL
C=CS(=O)(=O)c1ccc(Nc2nc(OCC3CCCCC3)c3nc[nH]c3n2)cc1	male BALB/c mouse, plasma	intravenous, 20 mg/kg, single dose	Tmax	4.8 min
Cl.[2H]C([2H])([2H])CC(=O)c1cnc(NC(=O)C2CC2)cc1Nc1cccc(-c2ncn(C([2H])([2H])[2H])n2)c1OC	human, plasma	oral, 10 mg, multiple doses, once daily, fasted	Cmax	99.5 ng/mL
N#C[C@@]12C[C@@H]1[C@@H](n1cnc3c(N[C@@H](C4CCC4)C4CC4)nc(I)nc31)[C@H](O)[C@@H]2O	Caco-2		efflux ratio	2.76
CCN1CCN(Cc2ccc(NC(=O)c3ccc(C)c(NC(=O)c4cncc(-c5cccs5)c4)c3)cc2C(F)(F)F)CC1	mouse, plasma	intraperitoneal, 10 mg/kg, single dose	Tmax	30 min
CN1CC[C@@H](c2c(O)cc(O)c3c(=O)cc(-c4ccc(C(F)(F)F)cc4Cl)oc23)[C@@H]1CO	human, plasma	oral, 50 mg, patients	Cmax	86.3 ng/mL
C[C@H]1O[C@@H](O[C@H]2[C@@H](O)C[C@H](O[C@H]3[C@@H](O)C[C@H](O[C@H]4CC[C@@]5(C)[C@H](CC[C@@H]6[C@@H]5C[C@@H](O)[C@]5(C)[C@@H](C7=CC(=O)OC7)CC[C@]65O)C4)O[C@@H]3C)O[C@@H]2C)C[C@H](O)[C@@H]1O	Caco-2	5 µM, 2 h	efflux ratio	50.7
COc1ccc([C@@H](O)c2cc(-c3ncnc4cc(N5CCOCC5)ccc34)c(F)cc2Cl)nn1	human, plasma	oral, 150 mg, single dose, patients	Cmax	1460 ng/mL
Cc1c(N(C)C)ccc2cc(C(=O)NS(=O)(=O)c3ccccc3-c3ccccc3)oc12	Caco-2	2 µM, 2 h, pH 7.2	efflux ratio	0.7
CCOC(=O)c1cc(Cl)cc(NC(=O)c2sc(Cl)cc2S(=O)(=O)N(C)c2ccc(OCC)c(OC)c2)c1	male C57BL/6 mouse, brain	intraperitoneal, 10 mg/kg	Tmax	15 min
